From publication PMC9444296 (Investigative Radiology, 2022)
Read-outs that look alike come from different tables or passages of the source. Where no end group is shown, it is not given here.

What was measured:
CYP2D6 = CYP2D6 (Homo sapiens, UniProt P10635); assay: CYP2D6 inhibition in human liver microsomes; type: in vitro ADME; conditions: CYP2D6, positive control selective inhibitor, human liver microsomes
[1] = Hepatocyte metabolic stability, negative and positive controls; type: in vitro ADME; conditions: hepatocyte incubation
CYP2B6 [2] = conditions: positive control 1000 μM, CYP2B6, human primary hepatocytes
CYP2C8 = CYP2C8 (Homo sapiens, UniProt P10632); assay: CYP2C8 inhibition in human liver microsomes; type: in vitro ADME; conditions: CYP2C8, positive control selective inhibitor
CYP2C8, sequence (P10632 whole entry): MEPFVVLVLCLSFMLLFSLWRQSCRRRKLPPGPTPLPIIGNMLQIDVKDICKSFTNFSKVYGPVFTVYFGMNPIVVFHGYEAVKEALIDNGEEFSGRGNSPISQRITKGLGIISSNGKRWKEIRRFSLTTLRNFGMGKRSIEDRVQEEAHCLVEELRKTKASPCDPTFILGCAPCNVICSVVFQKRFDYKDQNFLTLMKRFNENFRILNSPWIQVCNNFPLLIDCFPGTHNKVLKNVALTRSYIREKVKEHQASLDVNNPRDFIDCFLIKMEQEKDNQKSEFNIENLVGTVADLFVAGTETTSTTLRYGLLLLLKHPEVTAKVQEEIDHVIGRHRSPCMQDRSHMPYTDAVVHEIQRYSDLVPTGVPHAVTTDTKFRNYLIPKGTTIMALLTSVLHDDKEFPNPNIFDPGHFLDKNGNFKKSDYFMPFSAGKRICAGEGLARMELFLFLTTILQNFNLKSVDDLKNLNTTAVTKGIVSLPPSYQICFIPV

[3] = Metabolic pathway study in human liver microsomes; type: in vitro ADME; conditions: 120 minutes
CYP2C9 = CYP2C9 (Homo sapiens, UniProt P11712); assay: CYP2C9 inhibition in human liver microsomes; conditions: CYP2C9, positive control selective inhibitor, human liver microsomes
CYP2C9, sequence (P11712 whole entry): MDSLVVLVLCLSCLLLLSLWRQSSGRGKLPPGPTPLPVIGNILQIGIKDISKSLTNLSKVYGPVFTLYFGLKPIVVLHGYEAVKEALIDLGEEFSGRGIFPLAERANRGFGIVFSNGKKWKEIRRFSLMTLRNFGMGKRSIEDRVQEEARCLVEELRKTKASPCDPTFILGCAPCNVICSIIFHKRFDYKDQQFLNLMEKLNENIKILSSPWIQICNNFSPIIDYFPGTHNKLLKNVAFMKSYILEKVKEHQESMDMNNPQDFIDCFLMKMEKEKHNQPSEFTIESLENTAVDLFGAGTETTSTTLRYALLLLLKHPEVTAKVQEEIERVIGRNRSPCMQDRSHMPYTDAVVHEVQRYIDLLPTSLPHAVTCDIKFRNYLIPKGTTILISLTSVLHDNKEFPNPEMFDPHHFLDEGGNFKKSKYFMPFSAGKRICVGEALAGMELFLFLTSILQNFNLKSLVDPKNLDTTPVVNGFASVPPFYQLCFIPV

CYP1A2 = conditions: positive control 50 μM, CYP1A2, human primary hepatocytes
EDB protein fragment = EDB protein fragment (Homo sapiens, UniProt P02751); conditions: cited from earlier work
EDB protein fragment, sequence (P02751 1271-1359 limits assumed): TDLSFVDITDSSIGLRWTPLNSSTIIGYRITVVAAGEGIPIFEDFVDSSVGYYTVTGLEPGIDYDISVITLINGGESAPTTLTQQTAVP

CYP2B6 [4] = biological target: CYP2B6 (Homo sapiens, UniProt P20813); conditions: CYP2B6, positive control selective inhibitor, human liver microsomes
CYP2B6 (Homo sapiens, UniProt P20813), sequence (P20813 whole entry): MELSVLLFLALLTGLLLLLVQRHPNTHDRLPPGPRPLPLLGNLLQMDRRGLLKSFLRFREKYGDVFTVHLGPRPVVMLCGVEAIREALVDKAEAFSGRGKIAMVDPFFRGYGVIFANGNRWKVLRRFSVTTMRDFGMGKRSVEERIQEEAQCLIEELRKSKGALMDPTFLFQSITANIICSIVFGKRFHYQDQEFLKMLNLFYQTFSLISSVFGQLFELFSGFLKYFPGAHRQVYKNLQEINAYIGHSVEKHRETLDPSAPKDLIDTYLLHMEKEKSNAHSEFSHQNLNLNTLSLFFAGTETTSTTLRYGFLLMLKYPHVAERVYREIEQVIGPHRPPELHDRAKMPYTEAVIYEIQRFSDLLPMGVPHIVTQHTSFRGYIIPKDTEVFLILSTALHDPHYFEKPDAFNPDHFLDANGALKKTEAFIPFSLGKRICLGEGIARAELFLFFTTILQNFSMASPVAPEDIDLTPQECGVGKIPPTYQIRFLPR

[5] = system: PC3 human prostate cancer xenografts; assay: Contrast-enhanced MRI of PC3 prostate tumor xenografts in rats; type: in vivo, rat; conditions: PC3 tumors in rats, 0.1 mmol/kg IV, 3 T, n = 6
Method in brief: (§1)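 Male rats carried subcutaneous flank xenografts of 4 × 10⁶ PC3 or 8 × 10⁶ LNCaP cells in Matrigel-PBS (1:1) and were imaged once tumours exceeded 100 mm³. Scans used 1 mm slices, 2 averages and a 128 × 128 matrix. The same tumour-bearing rats were reused across agents and doses, with a clinical Gd agent at 0.1 mmol Gd/kg as comparator.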

[6] = cited from earlier work
[7] = system: LNCaP human prostate tumors; assay: Contrast-enhanced MRI of LNCaP prostate tumor xenografts in rats; type: in vivo, rat; conditions: 0.1 mmol/kg IV, 3 T, n = 3
Method in brief: as §1

CYP2D6, sequence (P10635 whole entry): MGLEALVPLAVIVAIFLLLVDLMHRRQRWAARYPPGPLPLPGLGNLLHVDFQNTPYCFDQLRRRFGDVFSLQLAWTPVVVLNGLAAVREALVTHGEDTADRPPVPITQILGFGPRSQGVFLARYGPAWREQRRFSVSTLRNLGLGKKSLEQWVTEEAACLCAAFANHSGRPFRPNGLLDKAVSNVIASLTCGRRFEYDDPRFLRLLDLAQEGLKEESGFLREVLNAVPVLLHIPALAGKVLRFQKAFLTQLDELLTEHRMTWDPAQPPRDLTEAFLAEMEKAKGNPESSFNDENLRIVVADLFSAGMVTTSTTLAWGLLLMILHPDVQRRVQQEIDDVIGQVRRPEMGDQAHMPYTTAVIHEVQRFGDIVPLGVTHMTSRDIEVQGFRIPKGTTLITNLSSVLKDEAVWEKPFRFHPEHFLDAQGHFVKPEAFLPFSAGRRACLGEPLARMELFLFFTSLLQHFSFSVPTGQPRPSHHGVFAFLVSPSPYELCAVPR

Compound: C=C[C@H]1C[N@@]2CC[C@H]1C[C@@H]2[C@@H](O)c1ccnc2ccc(OC)cc12 [quinidine, reference compound]
- enzyme activity decreased by (CYP2D6): 91.2%

Compound: O=c1ccc2ccc(O)cc2o1 [7-hydroxycoumarin]
- remaining substrate in the positive control [1]: 18.8%

Compound: CCC1(c2ccccc2)C(=O)NC(=O)NC1=O [phenobarbital, reference compound]
- increase of enzyme activity vs vehicle control (CYP2B6 [2]): ~12 fold
- increase of mRNA expression vs vehicle control (CYP2B6 [2]): ~14 fold

Compound: CC(C)(O)c1ccccc1CC[C@@H](SCC1(CC(=O)O)CC1)c1cccc(/C=C/c2ccc3ccc(Cl)cc3n2)c1 [montelukast, reference compound]
- enzyme activity decreased by (CYP2C8): 80.0%

Compound: C[C@]12CC[C@H]3[C@@H](CCC4=CC(=O)CC[C@@]43C)[C@@H]1CC[C@@H]2O [testosterone, reference compound]
- remaining testosterone (systematic control) [3]: 11.4%
- remaining substrate in the positive control [1]: 9.29%

Compound: Nc1ccc(S(=O)(=O)Nc2ccnn2-c2ccccc2)cc1 [sulfaphenazole, reference compound]
- enzyme activity decreased by (CYP2C9): 87.4%

Compound: COc1ccc2[nH]c([S+]([O-])Cc3ncc(C)c(OC)c3C)nc2c1 (centres unmarked) [omeprazole, reference compound]
- increase of enzyme activity vs vehicle control (CYP1A2): about 40 fold
- increase of mRNA expression vs vehicle control (CYP1A2): about 62 fold

Compound: TVRTSAD [ZD2]
- binding affinity to the EDB fragment (EDB protein fragment): moderate binding affinity

Compound: S=P(N1CC1)(N1CC1)N1CC1 [thiotepa, reference compound]
- enzyme activity decreased by (CYP2B6 [4]): 89.2%

Compound: CC(O)CN1CCN(CC(=O)[O-])CCN(CC(=O)[O-])CCN(CC(=O)[O-])CC1.[Gd+3] (centres unmarked) [Gadoteridol, gadoteridol]
- CNR ([5]; 10 minutes postinjection): 1.32 ± 0.58
- CNR ([5]; 30 minutes postinjection): 1.714 ± 0.69
- r1 Relaxivity ([6]; 1.4 T, H2O): 3.2 (H2O) mM^−1 s^−1
- r1 Relaxivity ([6]; 1.5 T, H2O): 2.9 (H2O) mM^−1 s^−1
- r1 Relaxivity ([6]; 1.5 T, plasma): 4.1 mM⁻¹ s⁻¹
- r1 Relaxivity ([6]; 3.0 T, H2O): 2.8 (H2O) mM^−1 s^−1
- r1 Relaxivity ([6]; 3.0 T, plasma): 3.7 mM⁻¹ s⁻¹
- CNR [7]: 1.79 ± 0.74
